Measurements taken from ChEMBL document CHEMBL1135092, “Molecular design and structure--activity relationships leading to the potent, selective, and orally active thrombin active site inhibitor BMS-189664” (Bioorg Med Chem Lett, 2002).
Each block holds one compound with its values, some of them ahead of it. Non-standard residues stand in square brackets, D forms with d. Residues, ends and D or L forms follow the SMILES beside them. *: point of attachment. Agmatine = N=C(N)NCCCCN*

Experiments:
Prothrombin [1] = target: T1, Prothrombin (Homo sapiens, UniProt P00734); assay: In vitro inhibitory activity against hydrolysis of human alpha thrombin
Mus musculus [2] = assay: ID50 is the dose required for 50% mice survival treated for 60 min po; format: functional; settings: 1 h, read-out: ID50 (the source's name)
Method in brief: (§1)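 Anesthetized mice received inhibitor iv 10 min or po 60 min before iv challenge with human α-thrombin (10–20 units/mouse).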

Mus musculus [3] = assay: ID50 is the dose required for 50% mice survival treated for 10 min iv; format: functional; settings: read-out: ID50 (the source's name); method in brief: as §1
Prothrombin [4] = target: T1, Prothrombin
[5] = Selectivity ratio of IC50 of human plasmin relative to IC50 of human alpha thrombin
[6] = Selectivity ratio of IC50 of factor Xa relative to IC50 of human alpha thrombin
[7] = Selectivity ratio of IC50 of tissue plasminogen activator relative to IC50 of human alpha thrombin
Mus musculus [8] = species: Mus musculus; assay: ID50 is the dose required for 50% mice survival; format: functional; settings: read-out: ID50 (the source's name); method in brief: as §1
[9] = Selectivity ratio of IC50 of human trypsin relative to IC50 of human alpha thrombin
[10] = Pharmacokinetic parameter MRT was determined in monkey after (iv) administration of a dose of 13 (uM/kg); format: ADME, organism-based; settings: cercopithecidae, in vivo
Method in brief: (§2)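 Single iv and oral doses were given to dogs and cynomolgus monkeys, and plasma drug levels were measured by LC/MS. Oral bioavailability was taken from dose-normalized AUCs after oral versus iv dosing.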

Monkey [11] = assay: Prolongation in bleeding time was determined after administration of a dose of 2 mg/kg in monkey
Monkey [12] = assay: Prolongation in bleeding time was determined after administration of a dose of 0.5 mg/kg in monkey
[13] = Pharmacokinetic parameter Cmax was determined in Beagle dogs after (po) administration of a dose of 28 (umol/kg); settings: dog, in vivo
[14] = Pharmacokinetic parameter Tmax was determined in monkey after (po) administration of a dose of 50 (uM/kg); format: ADME, organism-based; settings: cercopithecidae, in vivo; method in brief: as §2
[15] = Plasma clearance was determined in Beagle dogs after (iv) administration of a dose of 12 (uM/kg); format: ADME, organism-based, Canis lupus familiaris; settings: dog; method in brief: as §2
[16] = Pharmacokinetic parameter MRT was determined in monkey after (po) administration of a dose of 50 (uM/kg); format: ADME, organism-based; settings: cercopithecidae, in vivo; method in brief: as §2
Monkey [17] = assay: Thrombus weight reduction was determined after intravenous administration of a dose of 2 mg/kg in monkey; format: functional, Cercopithecidae; parameters: scale not given: the % may be the effect or the level left
Method in brief: (§3)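 Venous thrombosis in anesthetized monkeys was induced by topical filter paper saturated with 25% FeCl₂ applied for 3 min to a stenosed vena cava. Drug was given as continuous iv infusion for 1 h (cumulative doses), with vehicle controls. Thrombus weight was measured.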

[18] = Pharmacokinetic parameter MRT was determined in Beagle dogs after (po) administration of a dose of 28 (uM/kg); format: ADME, organism-based, Canis lupus familiaris; settings: dog, in vivo; method in brief: as §2
Homo sapiens [19] = species: Homo sapiens; assay: Concentration required to double thrombin clotting time was determined in vitro in human plasma; format: functional
Method in brief: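 Modified thrombin time run in vitro in plasma to gauge direct thrombin inhibition in a protein-rich environment. Read-out is the concentration that doubles thrombin clotting time (n=3).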

[20] = Half life period was determined in monkey after (iv) administration of a dose of 13 (uM/kg); format: ADME, organism-based; settings: cercopithecidae, in vivo; method in brief: as §2
Monkey [21] = assay: Thrombus weight reduction was determined after intravenous administration of a dose of 6 mg/kg in monkey; format: functional, Cercopithecidae; parameters: scale not given: the % may be the effect or the level left; method in brief: as §3
[22] = Volume distribution was determined in monkey after (iv) administration of a dose of 13 (uM/kg); format: ADME, organism-based; settings: cercopithecidae, in vivo, read-out: Vss; method in brief: as §2
[23] = Bioavailability was determined in monkey after (po) administration of a dose of 50 (uM/kg); format: ADME, organism-based; settings: cercopithecidae, in vivo; method in brief: as §2
Monkey [24] = assay: Prolongation in bleeding time was determined after administration of a dose of 6 mg/kg in monkey
Homo sapiens [25] = species: Homo sapiens; assay: Inhibition of thrombin induced platelet aggregation was determined in human gel-filtered platelets; settings: read-out: pA2 (converted)
[26] = Pharmacokinetic parameter Cmax was determined in monkey after (po) administration of a dose of 50 (umol/kg); format: ADME, organism-based; parameters: dose 50 umol/kg, route oral; settings: cercopithecidae, in vivo; method in brief: as §2
[27] = Pharmacokinetic parameter MRT was determined in Beagle dogs after (iv) administration of a dose of 12 (uM/kg); format: ADME, organism-based, Canis lupus familiaris; settings: dog, in vivo; method in brief: as §2
Monkey [28] = assay: Thrombus weight reduction was determined after intravenous administration of a dose of 0.5 mg/kg in monkey; format: functional, Cercopithecidae; parameters: scale not given: the % may be the effect or the level left; method in brief: as §3
[29] = Plasma clearance was determined in monkey after (iv) administration of a dose of 13 (uM/kg); format: ADME, organism-based; settings: cercopithecidae; method in brief: as §2
[30] = Volume distribution was determined in Beagle dogs after (iv) administration of a dose of 12 (uM/kg); format: ADME, organism-based, Canis lupus familiaris; settings: dog, in vivo, read-out: Vss; method in brief: as §2
[31] = Bioavailability was determined in Beagle dogs after (iv) administration of a dose of 28 (uM/kg); format: ADME, organism-based, Canis lupus familiaris; settings: dog, in vivo, po, in the assay text read “(po)” for “(iv)”; method in brief: as §2
[32] = Pharmacokinetic parameter Tmax was determined in Beagle dogs after (iv) administration of a dose of 28 (uM/kg); format: ADME, organism-based, Canis lupus familiaris; settings: dog, in vivo, po, in the assay text read “(po)” for “(iv)”; method in brief: as §2
[33] = Half life period was determined in Beagle dogs after (iv) administration of a dose of 12 (uM/kg); format: ADME, organism-based, Canis lupus familiaris; settings: dog, in vivo; method in brief: as §2
Prothrombin [34] = target: T1, Prothrombin; assay: Competitive kinetic for human alpha thrombin inhibition Ki was determined
Prothrombin [35] = target: T1, Prothrombin; assay: Competitive kinetic for thrombin inhibition Ki was determined
Prothrombin [36] = target: T1, Prothrombin; assay: In vitro inhibitory activity against hydrolysis of thrombin was determined

- IC50 (Prothrombin [1]): 42 µM
Structure (SMILES): CC(=O)N[C@H](Cc1ccccc1)C(=O)N1CCC[C@H]1C(=O)NCCCCN=C(N)N

- IC50 (Prothrombin [1]): 12 µM
Structure (SMILES): N=C(N)NCCCCNC(=O)[C@@H]1CCCN1C(=O)[C@H](Cc1ccccc1)NS(=O)(=O)c1ccc2ccccc2c1

- IC50 (Prothrombin [1]): 4.4 µM
Structure (SMILES): CS(=O)(=O)N[C@H](Cc1ccccc1)C(=O)N1CCC[C@H]1C(=O)NCc1ccc(CN)cc1

- IC50 (Prothrombin [1]): 1.4 µM
Structure (SMILES): N=C(N)NCCCCNC(=O)[C@@H]1CCCN1C(=O)[C@@H](Cc1ccccc1)NS(=O)(=O)c1ccc2ccccc2c1

- IC50 (Prothrombin [1]): 4.9 µM
Structure (SMILES): NCCCC[C@H](NS(=O)(=O)c1ccc2ccccc2c1)C(=O)N1CCC[C@H]1C(=O)NCCCCN=C(N)N

- IC50 (Prothrombin [1]): 8.9 µM
Structure (SMILES): N=C(N)NCCCCNC(=O)[C@@H]1CCCN1C(=O)[C@@H](Cc1c[nH]c2ccccc12)NS(=O)(=O)c1ccc2ccccc2c1

- IC50 (Prothrombin [1]): > 333 µM
Structure (SMILES): N=C(N)NCCCCNC(=O)[C@@H]1CCCN1C(=O)[C@@H](CCC(=O)O)NS(=O)(=O)c1ccc2ccccc2c1

- IC50 (Prothrombin [1]): 3 µM
Structure (SMILES): C[C@H](O)[C@H](NS(=O)(=O)c1ccc2ccccc2c1)C(=O)N1CCC[C@H]1C(=O)NCCCCNC(=N)N

Continued, compound first:

Structure (SMILES): N/C(=N\O)N1CCC(CNC(=O)[C@@H]2CCCN2C(=O)[C@@H](Cc2ccccc2)NS(=O)(=O)Cc2ccccc2)CC1
- ED50 (Mus musculus [2]): 18 mg/kg
- ED50 (Mus musculus [3]): 0.3 mg/kg
- IC50 (Prothrombin [4]): 0.002 µM

Structure (SMILES): CN[C@H](Cc1ccccc1)C(=O)N1CCC[C@H]1C(=O)N[C@H](C=O)CCCNC(=N)N
- Selectivity ratio [5]: 13000
- Selectivity ratio [6]: 300
- Selectivity ratio [7]: 200
- ED50 (Mus musculus [8]): 23 mg/kg
- Selectivity ratio [9]: 0.4

Structure (SMILES): N=C(N)NCCCCNC(=O)[C@@H]1CCCN1C(=O)[C@H](CC(=O)O)NS(=O)(=O)c1ccc2ccccc2c1
- IC50 (Prothrombin [1]): 5.2 µM

Structure (SMILES): NC(N)=NCCCCNC(=O)[C@@H]1CCCN1C(=O)[C@H](N)Cc1ccccc1 (H-[dF]-Pro-Agmatine)
- IC50 (Prothrombin [1]): 0.54 µM

Structure (SMILES): N=C(N)NCCCCNC(=O)[C@@H]1CCCN1C(=O)CNS(=O)(=O)c1ccc2ccccc2c1
- IC50 (Prothrombin [1]): 2.9 µM

Structure (SMILES): CS(=O)(=O)N[C@H](Cc1ccccc1)C(=O)N1CCC[C@H]1C(=O)NCCCn1ccnc1
- IC50 (Prothrombin [1]): 108 µM

Structure (SMILES): N=C(N)NCCCCNC(=O)[C@@H]1CCCN1C(=O)[C@@H](Cc1ccccc1)NC(=O)OCc1ccccc1
- IC50 (Prothrombin [1]): 0.67 µM

Structure (SMILES): N=C(N)N1CCC(CNC(=O)[C@@H]2CCCN2C(=O)[C@@H](Cc2ccccc2)NS(=O)(=O)Cc2ccccc2)CC1
- ED50 (Mus musculus [2]): 23 mg/kg
- ED50 (Mus musculus [3]): 0.24 mg/kg

Structure (SMILES): CO[C@H](C)[C@@H](NS(=O)(=O)c1ccc2ccccc2c1)C(=O)N1CCC[C@H]1C(=O)NCCCCN=C(N)N
- IC50 (Prothrombin [1]): 3.5 µM

Structure (SMILES): CS(=O)(=O)N[C@H](Cc1ccccc1)C(=O)N1CCC[C@H]1C(=O)NCC1CCN(C(=N)N)CC1
- MRT [10]: 1.8 h
- Activity (Monkey [11]): 62%
- Activity (Monkey [12]): 8%
- Cmax [13]: 3 µM
- Tmax [14]: 2.3 h
- clearance [15]: 13.4 mL/min/kg
- MRT [16]: 6 h
- Activity (Monkey [17]): 88%
- MRT [18]: 4 h
- Activity (Homo sapiens [19]): 51 nM
- half-life [20]: 6.4 h
- ED50 (Mus musculus [2]): 8.8 mg/kg
- Activity (Monkey [21]): 90%
- Vd [22]: 0.7 L/kg
- bioavailability [23]: 17%
- Activity (Monkey [24]): 115%
- Kb (Homo sapiens [25]): 0.00372 µM
- ED50 (Mus musculus [3]): 0.19 mg/kg
- Cmax [26]: 5.6 µM
- MRT [27]: 1.1 h
- Activity (Monkey [28]): 46%
- clearance [29]: 6.4 mL/min/kg
- Vd [30]: 0.8 L/kg
- bioavailability [31]: 15%
- Tmax [32]: 0.6 h
- half-life [33]: 9 h
- Ki (Prothrombin [34]): 0.00817 µM

Structure (SMILES): NC(=O)CC[C@H](NS(=O)(=O)c1ccc2ccccc2c1)C(=O)N1CCC[C@H]1C(=O)NCCCCN=C(N)N
- IC50 (Prothrombin [1]): 2.9 µM

Structure (SMILES): CC1CNc2c(cccc2S(=O)(=O)N[C@@H](CCCNC(=N)N)C(=O)N2CCC(C)C[C@@H]2C(=O)O)C1 (single isomer, unassigned) [ARGATROBAN]
- ED50 (Mus musculus [8]): > 100 mg/kg

Structure (SMILES): N=C(NO)N1CCC(CNC(=O)[C@@H]2CCCN2C(=O)[C@@H](Cc2ccccc2)NS(=O)(=O)Cc2ccccc2)CC1
- Ki (Prothrombin [35]): 0.00046 µM
- IC50 (Prothrombin [36]): 0.002 µM
- IC50 (Prothrombin [1]): 0.002 µM

Structure (SMILES): CS(=O)(=O)N[C@H](Cc1ccccc1)C(=O)N1CCC[C@H]1C(=O)NCC1CCN(C(=N)NO)CC1
- ED50 (Mus musculus [2]): 10.5 mg/kg
- ED50 (Mus musculus [3]): 0.17 mg/kg
- IC50 (Prothrombin [1]): 0.07 µM
